How the values were obtained:
HepG2 = test: Hepatoprotective activity against APAP-induced toxicity in human HepG2 cells assessed as cell survival rate at 10 uM after 48 hrs by MTT assay (reference value: 23 %); assay type: functional
L02 = test: Hepatoprotective activity against D-GalN-induced toxicity in human HL-7702 cells assessed as cell survival rate at 10 uM preincubated for 48 hrs followed by D-GalN stimulation for 8 hrs by MTT assay (reference value: 33 %); assay type: functional; settings: time 56 hrs
How it was run: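 Normal human HL-7702 hepatocytes were injured with D-galactosamine at 60 mM, with test compounds at 10 μM. Viability was measured by the MTT method as OD, and survival rate was expressed as a percentage of untreated control cells. Bicyclol at 10 μM served as the positive control. Statistics compared treated cells with the D-GalN model group.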

Row | SMILES | Activity (HepG2) | Activity (L02)
1 | CC(C)C[C@@](O)(CC(=O)OCc1ccc(O[C@@H]2O[C@H](CO)[C@@H](O)[C@H](O)[C@H]2O)cc1)C(=O)OCc1ccc(O[C@@H]2O[C@H](CO)[C@@H](O)[C@H](O)[C@H]2O)cc1 | 23% | –
2 | CC(C)C[C@](CC(=O)OCc1ccc(O[C@@H]2O[C@H](COCc3ccc(O)cc3)[C@@H](O)[C@H](O)[C@H]2O)cc1)(O[C@@H]1O[C@H](CO)[C@@H](O)[C@H](O)[C@H]1O)C(=O)OCc1ccc(O[C@@H]2O[C@H](CO)[C@@H](O)[C@H](O)[C@H]2O)cc1 | 32% | 39%
3 | CC(=O)OC[C@H]1O[C@@H](O[C@@](CC(=O)OCc2ccc(O[C@@H]3O[C@H](CO)[C@@H](O)[C@H](O)[C@H]3O)cc2)(CC(C)C)C(=O)OCc2ccc(O[C@@H]3O[C@H](CO)[C@@H](O)[C@H](O)[C@H]3O)cc2)[C@H](O)[C@@H](O)[C@@H]1O | 14% | 39%
4 | CC(C)C[C@@](O)(CC(=O)OCc1ccc(O[C@@H]2O[C@H](CO)[C@@H](O)[C@H](O)[C@H]2O)cc1)C(=O)OCc1ccc(O[C@@H]2O[C@H](CO)[C@@H](O)[C@H](O)[C@H]2OCc2ccc(O)cc2)cc1 | 19% | 49%
5 | CC(C)C[C@](CC(=O)OCc1ccc(O[C@@H]2O[C@H](CO)[C@@H](O)[C@H](O)[C@H]2O)cc1)(O[C@@H]1O[C@H](CO)[C@@H](O)[C@H](O)[C@H]1OC(=O)/C=C/c1ccc(O[C@@H]2O[C@H](CO)[C@@H](O)[C@H](O)[C@H]2O)cc1)C(=O)OCc1ccc(O[C@@H]2O[C@H](CO)[C@@H](O)[C@H](O)[C@H]2O)cc1 | 25% | 43%
6 | COC(=O)C[C@](O)(CC(C)C)C(=O)OCc1ccc(O[C@@H]2O[C@H](CO)[C@@H](O)[C@H](O)[C@H]2O)cc1 | 28% | 64%
7 | CC(C)C[C@](CC(=O)OCc1ccc(O[C@@H]2O[C@H](CO)[C@@H](O)[C@H](O)[C@H]2O)cc1)(O[C@@H]1O[C@H](CO)[C@@H](O)[C@H](O)[C@H]1OC(=O)/C=C\c1ccc(O)cc1)C(=O)OCc1ccc(O[C@@H]2O[C@H](CO)[C@@H](O)[C@H](O)[C@H]2O)cc1 | 21% | 39%
8 | CC(C)C[C@](CC(=O)OCc1ccc(O[C@@H]2O[C@H](CO)[C@@H](O)[C@H](O)[C@H]2O)cc1)(O[C@@H]1O[C@H](CO)[C@@H](O)[C@H](O)[C@H]1O)C(=O)OCc1ccc(O[C@@H]2O[C@H](CO)[C@@H](O)[C@H](O)[C@H]2O)cc1 | 35% | –
9 | CC(C)C[C@](CC(=O)OCc1ccc(O[C@@H]2O[C@H](CO)[C@@H](O)[C@H](O)[C@H]2O)cc1)(O[C@@H]1O[C@H](CO)[C@@H](O)[C@H](O)[C@H]1OC(=O)/C=C/c1ccc(O)cc1)C(=O)OCc1ccc(O[C@@H]2O[C@H](CO)[C@@H](O)[C@H](O)[C@H]2O)cc1 | 23% | 52%
10 | CC(C)C[C@@](O)(CC(=O)OCc1ccc(O[C@@H]2O[C@H](COCc3ccc(O)cc3)[C@@H](O)[C@H](O)[C@H]2O)cc1)C(=O)OCc1ccc(O[C@@H]2O[C@H](CO)[C@@H](O)[C@H](O)[C@H]2O)cc1 | 27% | 60%
11 | CC(C)C[C@@](O)(CC(=O)OCc1ccc(O[C@@H]2O[C@H](CO)[C@@H](O)[C@H](O)[C@H]2O)cc1)C(=O)OCc1ccc(O[C@@H]2O[C@H](COCc3ccc(O)cc3)[C@@H](O)[C@H](O)[C@H]2O)cc1 | 28% | 55%
12 | CC(C)C[C@](CC(=O)O)(O[C@@H]1O[C@H](CO)[C@@H](O)[C@H](O)[C@H]1O)C(=O)OCc1ccc(O[C@@H]2O[C@H](CO)[C@@H](O)[C@H](O)[C@H]2O)cc1 | 27% | –
13 | CC(C)C[C@@](O)(CC(=O)O)C(=O)OCc1ccc(O[C@@H]2O[C@H](CO)[C@@H](O)[C@H](O)[C@H]2O)cc1 | 28% | –
14 | CC(C)C[C@](O)(C(=O)OCc1ccc(O[C@@H]2O[C@H](CO)[C@@H](O)[C@H](O)[C@H]2O)cc1)[C@H](O)C(=O)OCc1ccc(O[C@@H]2O[C@H](CO)[C@@H](O)[C@H](O)[C@H]2O)cc1 | 23% | –
15 | CC(C)C[C@@](O)(CC(=O)OCc1ccc(O[C@@H]2O[C@H](CO[C@@H]3O[C@H](CO)[C@@H](O)[C@H](O)[C@H]3O)[C@@H](O)[C@H](O)[C@H]2O)cc1)C(=O)OCc1ccc(O[C@@H]2O[C@H](CO)[C@@H](O)[C@H](O)[C@H]2O)cc1 | 28% | 38%
16 | CC(C)C[C@](CC(=O)OCc1ccc(O[C@@H]2O[C@H](CO)[C@@H](O)[C@H](O)[C@H]2O)cc1)(O[C@@H]1O[C@H](CO)[C@@H](O)[C@H](O)[C@H]1OC(=O)/C=C\c1ccc(O[C@@H]2O[C@H](CO)[C@@H](O)[C@H](O)[C@H]2O)cc1)C(=O)OCc1ccc(O[C@@H]2O[C@H](CO)[C@@H](O)[C@H](O)[C@H]2O)cc1 | 17% | 38%
17 | CC(C)C[C@@](O)(CC(=O)OCc1ccc(O[C@@H]2O[C@H](CO)[C@@H](O)[C@H](O)[C@H]2O)cc1)C(=O)OCc1ccc(O[C@@H]2O[C@H](CO[C@@H]3O[C@H](CO)[C@@H](O)[C@H](O)[C@H]3O)[C@@H](O)[C@H](O)[C@H]2O)cc1 | 39% | 36%
18 | COC(=O)c1cc(OC)c2c(c1-c1c(CO)cc(OC)c3c1OCO3)OCO2 [BICYCLOL] | 32% | 47%

— ChEMBL document CHEMBL4819036, “Hepatoprotective Glucosyloxybenzyl 2-Hydroxy-2-isobutylsuccinates from Pleione yunnanensis” (2021)
